# According to ChEMBL document CHEMBL3414434, “Exploring the chemical space of ureidothiophene-2-carboxylic acids as inhibitors of the quorum sensing enzyme PqsD from Pseudomonas aeruginosa” (Eur J Med Chem, 2015):
# Activity calls are given as the source filed them. No cut-off for these calls is given here. Starred links: 1 amine or outer side, 2 acyl side, 3 side chain; linkers in the order of their positions; H or OH if unused. Non-standard residues stand in square brackets, D forms with d. Residues, ends and D or L forms follow the SMILES beside them. *: point of attachment. X1 = COc1ccc(-c2cc(N*)c(C(=O)O)s2)cc1; AEEA = NCCOCCOCC(=O)O; CO = O=C([*:1])[*:2]
# Target: T1, 2-heptyl-4(1H)-quinolone synthase PqsD (Pseudomonas aeruginosa) (UniProt A0A0C7ACN7)
# T1 sequence (whole entry): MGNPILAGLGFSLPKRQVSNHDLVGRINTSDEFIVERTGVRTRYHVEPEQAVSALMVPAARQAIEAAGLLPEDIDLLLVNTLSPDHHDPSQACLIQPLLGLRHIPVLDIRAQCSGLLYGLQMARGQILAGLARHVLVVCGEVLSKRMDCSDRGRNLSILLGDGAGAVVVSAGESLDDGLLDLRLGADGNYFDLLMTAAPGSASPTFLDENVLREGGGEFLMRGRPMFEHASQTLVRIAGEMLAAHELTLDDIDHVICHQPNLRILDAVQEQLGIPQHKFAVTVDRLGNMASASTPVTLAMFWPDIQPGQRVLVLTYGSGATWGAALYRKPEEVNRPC
# Assay: Inhibition of recombinant His6-tagged Pseudomonas aeruginosa PqsD expressed in Escherichia coli BL21 (deltaDE3) using anthraniloyl-CoA/beta-ketodecanoic acid as substrate assessed as HHQ formation at 50 uM preincubated for 10 mins followed by substrate addition by HPLC/MS-MS analysis relative to control
# Method in brief: (§1)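 His6-PqsD was expressed in E. coli BL21(DE3) (IPTG, 16 °C, 16 h) and purified by single-step affinity. Assay buffer was 0.05 M MOPS pH 7.0 with 0.005% Triton X-100, plus 0.1 µM enzyme and inhibitor (0.5% DMSO final). After 10 min preincubation at 37 °C, anthraniloyl-CoA was added; β-ketodecanoic acid was the second substrate. HHQ was measured by HPLC-MS against DMSO controls set to 100%.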
row,Structure (SMILES),inhibition
1,O=C(Nc1ccsc1C(=O)O)N[C@@H](Cc1ccccc1)C(=O)O,inactive
2,COc1ccc(-c2cc(NC(=O)N[C@@H](Cc3c[nH]cn3)C(=O)O)c(C(=O)O)s2)cc1,40%

# Test system: Pseudomonas aeruginosa
# Assay: Binding affinity to recombinant His6-tagged Pseudomonas aeruginosa PqsD/anthraniloyl-CoA complex at 25 to 100 uM by surface plasmon resonance analysis
# Method in brief: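 His6-PqsD on an SPR sensor chip. Running buffer was HEPES pH 7.4, 150 mM NaCl, 5% DMSO, 0.05% polysorbate 20. ACoA (100 µM) was injected for about 40 min to saturate the binding site, then flushed at higher flow for 30 min. Compounds were injected in sequence and equilibrium responses compared with untreated PqsD. Run in duplicate.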
row,Structure (SMILES),Activity
1,O=C(Nc1cc(-c2ccc(-c3ccc(CO)cc3)cc2)sc1C(=O)O)N[C@@H](Cc1ccccc1)C(=O)O,Active

# Target: T1, 2-heptyl-4(1H)-quinolone synthase PqsD (Pseudomonas aeruginosa)
# Assay: (§2) Inhibition of recombinant His6-tagged Pseudomonas aeruginosa PqsD expressed in Escherichia coli BL21 (deltaDE3) using anthraniloyl-CoA/beta-ketodecanoic acid as substrate assessed as HHQ formation preincubated for 10 mins followed by substrate addition by HPLC/MS-MS analysis
# Method in brief: as §1
row,Structure (SMILES),inhibition
1,CC[C@H](C)[C@H](NC(=O)[C@H](CCCNC(=N)N)NC(=O)[C@H](CCCNC(=N)N)NC(=O)[C@H](Cc1ccccc1)NC(=O)[C@H](CC(C)C)NC(=O)[C@H](CCCNC(=N)N)NC(=O)[C@H](CCCNC(=N)N)NC(=O)COCCOCCNC(=O)[C@H](Cc1ccccc1)NC(=O)Nc1cc(-c2ccc(OC)cc2)sc1C(=O)O)C(=O)N[C@@H](CC(C)C)C(=O)N[C@@H](CCCNC(=N)N)C(=O)N[C@@H](Cc1c[nH]c2ccccc12)C(=O)N[C@@H](CC(C)C)C(=O)O ({X1-CO}-F[AEEA]RRLFRRILRWL-OH),Active

# Target: T2, 2-heptyl-4(1H)-quinolone synthase PqsD (Pseudomonas aeruginosa, UniProt A0A0C7ACN7)
# T2 sequence (A0A0C7ACN7 whole entry): T1 sequence (whole entry)
# Assay: as §2
# Method in brief: as §1
row,Structure (SMILES),IC50 [µM]
1,O=C(Nc1cc(-c2cccc(-c3ccc(CO)cc3)c2)sc1C(=O)O)N[C@@H](Cc1ccccc1)C(=O)O,19.4
2,COc1ccc(-c2cc(NC(=O)N[C@@H](Cc3ccccc3)C(=O)O)c(C(=O)O)s2)cc1,0.5
3,O=C(Nc1cc(-c2ccc(-c3ccc(CO)cc3)cc2)sc1C(=O)O)N[C@@H](Cc1ccccc1)C(=O)O,0.14
4,COc1ccc(-c2cc(NC(=O)N[C@@H](Cc3ccccc3)C(=O)O)cs2)cc1,11.5
5,COc1ccc(-c2cc(NC(=O)N[C@@H](Cc3c[nH]c4ccccc34)C(=O)O)c(C(=O)O)s2)cc1,5
6,COc1ccc(-c2cc(NC(=O)NCP(=O)(O)O)c(C(=O)O)s2)cc1,7
7,COc1ccc(-c2cc(NC(=O)N[C@@H](Cc3ccc(Cl)cc3)C(=O)O)c(C(=O)O)s2)cc1,13.8
8,COc1ccc(-c2cc(NC(=O)N[C@@H](Cc3ccccc3)C(=O)SCCNC(C)=O)c(C(=O)O)s2)cc1,32
9,COc1ccc(-c2cc(NC(=O)N[C@@H](CCC(=O)O)C(=O)O)c(C(=O)O)s2)cc1,30.3
10,COc1ccc(-c2cc(NC(=O)NCC(=O)O)c(C(=O)O)s2)cc1,7
11,COc1ccc(-c2cc(NC(=O)N[C@@H](Cc3ccc(O)cc3)C(=O)O)c(C(=O)O)s2)cc1,29
12,O=C(Nc1cc(-c2cccc(-c3ccccc3)c2)sc1C(=O)O)N[C@@H](Cc1ccccc1)C(=O)O,6.2
13,COc1ccc(-c2cc(NC(=O)N[C@@H](Cc3ccccc3)C(=O)O)c(C(=O)O)s2)c(C)c1,7.5
14,O=C(Nc1cc(-c2ccc(-c3ccccc3)cc2)sc1C(=O)O)N[C@@H](Cc1ccccc1)C(=O)O,2.7
15,O=[N+]([O-])c1ccccc1C(O)c1ccccc1 (stereo not given),1
16,O=[N+]([O-])c1ccccc1CO,2
17,COc1ccc(-c2cc(NC(=O)N[C@H](C(=O)O)C(C)C)c(C(=O)O)s2)cc1,31.9
18,O=C(Nc1cc(-c2ccccc2)sc1C(=O)O)N[C@@H](Cc1ccccc1)C(=O)O,3.8
19,O=C(Nc1cc(-c2ccc(O)cc2)sc1C(=O)O)N[C@@H](Cc1ccccc1)C(=O)O,21.6
20,COc1ccc(-c2cc(NC(=O)N[C@@H](CCc3ccccc3)C(=O)O)c(C(=O)O)s2)cc1,33.7
21,COc1ccc(-c2cc(NC(=O)N[C@@H](CC(N)=O)C(=O)O)c(C(=O)O)s2)cc1,13.2
22,COc1ccc(-c2cc(NC(=O)N[C@@H](CO)C(=O)O)c(C(=O)O)s2)cc1,19
23,O=C(Nc1cc(-c2ccc(-c3ccc(C(O)c4ccccc4[N+](=O)[O-])cc3)cc2)sc1C(=O)O)N[C@@H](Cc1ccccc1)C(=O)O (stereo not given in full),0.36

# Test system: Pseudomonas aeruginosa PA14
# Assay: Inhibition of PqsD in Pseudomonas aeruginosa PA14 assessed as reduction of HHQ level at 250 uM after 16 hrs by UHPLC-MS/MS analysis relative to control
row,Structure (SMILES),inhibition
1,COc1ccc(-c2cc(NC(=O)N[C@@H](Cc3ccccc3)C(=O)SCCNC(C)=O)c(C(=O)O)s2)cc1,inactive
2,CC[C@H](C)[C@H](NC(=O)[C@H](CCCNC(=N)N)NC(=O)[C@H](CCCNC(=N)N)NC(=O)[C@H](Cc1ccccc1)NC(=O)[C@H](CC(C)C)NC(=O)[C@H](CCCNC(=N)N)NC(=O)[C@H](CCCNC(=N)N)NC(=O)COCCOCCNC(=O)[C@H](Cc1ccccc1)NC(=O)Nc1cc(-c2ccc(OC)cc2)sc1C(=O)O)C(=O)N[C@@H](CC(C)C)C(=O)N[C@@H](CCCNC(=N)N)C(=O)N[C@@H](Cc1c[nH]c2ccccc12)C(=O)N[C@@H](CC(C)C)C(=O)O ({X1-CO}-F[AEEA]RRLFRRILRWL-OH),inactive
3,COc1ccc(-c2cc(NC(=O)N[C@@H](Cc3c[nH]cn3)C(=O)O)c(C(=O)O)s2)cc1,16%
